From ChEMBL document CHEMBL1131521, “Structure-activity relationships for 1-phenylbenzimidazoles as selective ATP site inhibitors of the platelet-derived growth factor receptor” (J Med Chem, 1998)

Legend:
[1] = biological target: Fibroblast growth factor receptor 1 (Homo sapiens, UniProt P11362); assay: Inhibition of phosphorylation of a random glutamate/tyrosine copolymer in lysates of transfected Sf9 insect cells overexpressing human fibroblast growth factor receptor 1
Outline: (§1)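 Kinase source was lysate of transfected Sf9 insect cells overexpressing the receptor. Substrate was a random glutamate/tyrosine (4:1) copolymer, and the read-out was its phosphorylation. IC50 was the drug concentration (µM) giving inhibition.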

[2] = biological target: Platelet-derived growth factor receptor beta (Mus musculus, UniProt P05622); assay: Inhibition of phosphorylation of a random glutamate/tyrosine copolymer in lysates of transfected Sf9 insect cells overexpressing mouse platelet-derived growth factor receptor beta; outline: as §1
Sequence of Platelet-derived growth factor receptor beta (P05622 whole entry): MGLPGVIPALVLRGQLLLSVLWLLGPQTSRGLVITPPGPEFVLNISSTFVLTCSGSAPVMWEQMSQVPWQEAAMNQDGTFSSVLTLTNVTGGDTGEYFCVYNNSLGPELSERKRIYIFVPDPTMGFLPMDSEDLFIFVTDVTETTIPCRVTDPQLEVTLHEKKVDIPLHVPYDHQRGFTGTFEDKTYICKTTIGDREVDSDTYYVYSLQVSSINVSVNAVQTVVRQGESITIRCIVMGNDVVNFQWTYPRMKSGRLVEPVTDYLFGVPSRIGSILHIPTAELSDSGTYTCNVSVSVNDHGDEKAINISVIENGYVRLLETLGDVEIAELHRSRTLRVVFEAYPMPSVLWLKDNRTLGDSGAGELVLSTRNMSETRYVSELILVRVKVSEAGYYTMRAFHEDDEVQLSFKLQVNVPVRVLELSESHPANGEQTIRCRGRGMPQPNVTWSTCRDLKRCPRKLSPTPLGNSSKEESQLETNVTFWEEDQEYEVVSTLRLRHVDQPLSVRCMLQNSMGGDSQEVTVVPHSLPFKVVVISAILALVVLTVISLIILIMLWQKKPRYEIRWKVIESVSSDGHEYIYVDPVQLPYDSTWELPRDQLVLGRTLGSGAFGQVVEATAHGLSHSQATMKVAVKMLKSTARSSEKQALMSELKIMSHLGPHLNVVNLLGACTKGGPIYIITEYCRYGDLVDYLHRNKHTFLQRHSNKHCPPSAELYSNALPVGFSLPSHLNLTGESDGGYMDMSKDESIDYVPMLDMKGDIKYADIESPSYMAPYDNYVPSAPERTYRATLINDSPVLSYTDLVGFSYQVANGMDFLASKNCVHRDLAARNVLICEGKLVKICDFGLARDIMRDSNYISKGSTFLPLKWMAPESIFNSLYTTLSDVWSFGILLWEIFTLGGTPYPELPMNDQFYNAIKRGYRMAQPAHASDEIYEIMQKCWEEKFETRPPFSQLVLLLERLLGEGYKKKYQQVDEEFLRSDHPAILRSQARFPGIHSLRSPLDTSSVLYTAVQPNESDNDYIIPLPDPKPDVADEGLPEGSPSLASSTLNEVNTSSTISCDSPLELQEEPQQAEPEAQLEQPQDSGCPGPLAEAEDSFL

[3] = biological target: Platelet-derived growth factor receptor (PDGFr) (Rattus norvegicus, UniProt P20786+Q05030); assay: Inhibition of PDGF-stimulated Platelet-derived growth factor receptor autophosphorylation in rat aorta vascular smooth muscle cells.; type: functional
Outline: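 Rat aortic vascular smooth muscle cells, serum-starved, were exposed to compound for 2 h before stimulation with PDGF-BB at 25 ng/mL. Cell lysates or immunoprecipitates were analysed by Western blot with anti-phosphotyrosine antibody.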

Sequence of Fibroblast growth factor receptor 1 (P11362 whole entry): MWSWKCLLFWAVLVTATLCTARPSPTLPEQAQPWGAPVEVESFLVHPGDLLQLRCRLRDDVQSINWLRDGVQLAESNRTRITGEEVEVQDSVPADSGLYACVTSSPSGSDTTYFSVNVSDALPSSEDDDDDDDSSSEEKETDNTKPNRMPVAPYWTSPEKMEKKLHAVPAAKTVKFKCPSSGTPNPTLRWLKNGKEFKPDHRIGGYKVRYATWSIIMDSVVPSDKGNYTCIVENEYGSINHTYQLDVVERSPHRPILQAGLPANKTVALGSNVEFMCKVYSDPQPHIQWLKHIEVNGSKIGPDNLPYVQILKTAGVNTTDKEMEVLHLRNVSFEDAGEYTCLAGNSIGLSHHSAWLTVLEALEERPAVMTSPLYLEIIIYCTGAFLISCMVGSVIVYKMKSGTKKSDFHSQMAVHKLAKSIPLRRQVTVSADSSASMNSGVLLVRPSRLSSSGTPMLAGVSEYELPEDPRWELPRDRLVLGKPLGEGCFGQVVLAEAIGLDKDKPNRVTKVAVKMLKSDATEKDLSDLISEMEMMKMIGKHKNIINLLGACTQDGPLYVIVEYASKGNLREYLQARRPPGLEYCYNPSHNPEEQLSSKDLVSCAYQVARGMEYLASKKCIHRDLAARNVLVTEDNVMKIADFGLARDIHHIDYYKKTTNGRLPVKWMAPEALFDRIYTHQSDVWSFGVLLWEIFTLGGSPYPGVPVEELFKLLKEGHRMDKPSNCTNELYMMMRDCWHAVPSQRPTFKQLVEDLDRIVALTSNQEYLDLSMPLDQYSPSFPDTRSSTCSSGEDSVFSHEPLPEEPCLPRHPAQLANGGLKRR

SMILES	IC50 [1]	IC50 [2]	IC50 [3]
c1ccc(-n2cnc3cccnc32)cc1	> 50 µM	28 µM	–
NC(=O)c1cccc2c1ncn2-c1ccccc1	> 50 µM	> 50 µM	–
O=C(O)c1cccc2c1ncn2-c1ccccc1	> 50 µM	> 50 µM	–
NC(=O)c1ccc(-n2cnc3ccccc32)cc1	> 50 µM	23 µM	–
Cc1cccc2c1ncn2-c1ccccc1	> 50 µM	> 50 µM	–
Nc1cccc2c1ncn2-c1ccccc1	> 50 µM	> 50 µM	–
COC(=O)c1cccc2ncn(-c3ccccc3)c12	> 50 µM	> 50 µM	–
c1ccc(-c2nc3ccccc3[nH]2)cc1	> 50 µM	> 50 µM	–
Oc1cccc2ncn(-c3ccccc3)c12	50 µM	> 50 µM	–
O=[N+]([O-])c1cccc2ncn(-c3ccccc3)c12	40 µM	> 50 µM	–
NC(=O)c1ccc2ncn(-c3ccccc3)c2c1	> 50 µM	25 µM	–
Clc1cccc2ncn(-c3ccccc3)c12	> 50 µM	> 50 µM	–
c1ccc(-n2ccc3ccccc32)cc1	> 50 µM	> 50 µM	–
O=C(O)c1cccc2ncn(-c3ccccc3)c12	> 50 µM	> 50 µM	–
O=C(O)c1ccc(-n2cnc3ccccc32)cc1	> 50 µM	> 50 µM	–
c1ccc(-n2nnc3ccccc32)cc1	> 50 µM	> 50 µM	–
O=Cc1ccc2c(c1)ncn2-c1ccccc1	> 50 µM	–	–
c1ccc(C2=Nc3ccccc3NCC2)cc1	> 50 µM	> 50 µM	–

SMILES	IC50 [1]	IC50 [2]	IC50 [3]
O=C(O)c1ccc2ncn(-c3ccccc3)c2c1	50 µM	50 µM	–
O=[N+]([O-])c1ccc2ncn(-c3ccccc3)c2c1	39 µM	50 µM	–
Oc1nc2ccccc2n1-c1ccccc1	> 50 µM	> 50 µM	–
CC(=O)c1ccc2c(c1)ncn2-c1ccccc1	–	0.86 µM	–
Clc1ccc2ncn(-c3ccccc3)c2c1	> 50 µM	–	–
Nc1ccc2ncn(-c3ccccc3)c2c1	> 50 µM	23 µM	–
COC(=O)c1ccc2ncn(-c3ccccc3)c2c1	> 50 µM	–	–
c1ccc(-n2ncc3ccccc32)cc1	> 50 µM	> 50 µM	–
Clc1cccc2c1ncn2-c1ccccc1	> 50 µM	> 50 µM	–
Oc1cccc2c1ncn2-c1ccccc1	> 50 µM	11 µM	> 10 µM
Nc1nc2ccccc2n1-c1ccccc1	> 50 µM	> 50 µM	–
Nc1cccc2ncn(-c3ccccc3)c12	> 50 µM	> 50 µM	–
O=[N+]([O-])c1cccc2c1ncn2-c1ccccc1	> 50 µM	> 50 µM	–
Cc1nc2ccccc2n1-c1ccccc1	> 50 µM	> 50 µM	–
O=[N+]([O-])c1ccc2c(c1)ncn2-c1ccccc1	> 50 µM	16 µM	–
NC(=O)c1ccc2c(c1)ncn2-c1ccccc1	–	16 µM	–
NC(=O)c1cccc2ncn(-c3ccccc3)c12	> 50 µM	> 50 µM	–
COC(=O)c1cccc2c1ncn2-c1ccccc1	> 50 µM	> 50 µM	–

Now from value to compound:

IC50 [1]	IC50 [2]	IC50 [3]	SMILES
50 µM	25 µM	–	COc1cccc(-n2cnc3ccccc32)c1
> 50 µM	> 50 µM	–	O=C(O)c1ccccc1-n1cnc2ccccc21
> 50 µM	13 µM	–	COc1ccc(-n2cnc3ccccc32)cc1
> 50 µM	> 50 µM	–	Cc1cccc2ncn(-c3ccccc3)c12
50 µM	–	–	Cc1ccc2c(c1)ncn2-c1ccccc1
> 50 µM	> 50 µM	–	O=C(O)c1cccc(-n2cnc3ccccc32)c1
> 50 µM	> 50 µM	–	c1cncc(-n2cnc3ccccc32)c1
> 50 µM	> 50 µM	–	O=Cc1ccccc1-n1cnc2ccccc21
> 50 µM	24 µM	–	CC(=O)c1ccc(-n2cnc3ccccc32)cc1
> 50 µM	–	> 10 µM	COc1ccc2ncn(-c3ccccc3)c2c1
> 50 µM	> 50 µM	–	CCOC(=O)c1cccc(-n2cnc3ccccc32)c1
50 µM	–	–	O=Cc1cccc(-n2cnc3ccccc32)c1
> 50 µM	> 50 µM	–	O=[N+]([O-])c1ccccc1-n1cnc2ccccc21
50 µM	47 µM	–	Clc1cccc(-n2cnc3ccccc32)c1
> 50 µM	> 50 µM	–	CCOC(=O)c1ccccc1-n1cnc2ccccc21
> 50 µM	50 µM	–	COc1cccc2c1ncn2-c1ccccc1
> 50 µM	–	2 µM	Nc1ccc(-n2cnc3ccccc32)cc1
> 50 µM	> 50 µM	–	Cc1ccccc1-n1cnc2ccccc21
> 50 µM	> 50 µM	–	Oc1ccccc1-n1cnc2ccccc21
> 50 µM	> 50 µM	–	Clc1ccccc1-n1cnc2ccccc21
> 50 µM	40 µM	–	Cc1ccc2ncn(-c3ccccc3)c2c1
–	0.83 µM	0.15 µM	COC(=O)c1ccc2c(c1)ncn2-c1ccccc1
> 50 µM	> 50 µM	–	NC(=O)c1cccc(-n2cnc3ccccc32)c1
> 50 µM	–	–	Oc1ccc2ncn(-c3ccccc3)c2c1

IC50 [1]	IC50 [2]	IC50 [3]	SMILES
50 µM	37 µM	–	COc1cccc2ncn(-c3ccccc3)c12
> 50 µM	> 50 µM	–	N#Cc1ccccc1-n1cnc2ccccc21
–	0.43 µM	1.9 µM	COc1ccc2c(c1)ncn2-c1ccccc1
50 µM	–	–	COC(=O)c1ccc(-n2cnc3ccccc32)cc1
> 50 µM	> 50 µM	–	Nc1ccccc1-n1cnc2ccccc21
> 50 µM	> 50 µM	–	COc1ccccc1-n1cnc2ccccc21
> 50 µM	> 50 µM	–	O=C(c1ccccc1)n1cnc2ccccc21
> 50 µM	> 50 µM	–	c1ccc(Cn2cnc3ccccc32)cc1
> 50 µM	> 50 µM	–	Cc1ccc(-n2cnc3ccccc32)cc1
> 50 µM	50 µM	–	Clc1ccc(-n2cnc3ccccc32)cc1
> 50 µM	12 µM	–	c1ccc2c(c1)ncn2-c1ccncc1
> 50 µM	19 µM	–	CC(=O)c1cccc(-n2cnc3ccccc32)c1
> 50 µM	> 50 µM	–	N#Cc1cccc(-n2cnc3ccccc32)c1
–	0.44 µM	0.13 µM	Oc1ccc2c(c1)ncn2-c1ccccc1
> 50 µM	> 50 µM	–	NC(=O)c1ccccc1-n1cnc2ccccc21
> 50 µM	16 µM	–	N#Cc1ccc(-n2cnc3ccccc32)cc1
> 50 µM	> 50 µM	–	c1ccc(-n2cnc3ccccc32)nc1
> 50 µM	–	–	Nc1cccc(-n2cnc3ccccc32)c1
35 µM	16 µM	–	O=[N+]([O-])c1cccc(-n2cnc3ccccc32)c1
> 50 µM	–	2.3 µM	c1ccc(-n2cnc3ccccc32)cc1
> 50 µM	28 µM	–	Cc1cccc(-n2cnc3ccccc32)c1
> 50 µM	30 µM	–	O=[N+]([O-])c1ccc(-n2cnc3ccccc32)cc1
> 50 µM	13 µM	–	O=Cc1ccc(-n2cnc3ccccc32)cc1
> 50 µM	> 50 µM	–	CC(=O)c1ccccc1-n1cnc2ccccc21
